S100A4 inh HTS – S100A4-myosin IIA interaction inhibition; P26447; S100A4/TAMRA-MyoIIA peptide fluorescence polarization; inhibition, % at 10.7 µM; 360,000 compounds, 0.14% hits; AID 652163;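 active means mean inhibition of at least 70% across replicates, with every replicate also reaching that level; inconclusive means mean inhibition reaches 70% but some replicates fall short; inactive means mean inhibition below 70%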
Target sequence (P26447 whole entry, looked up): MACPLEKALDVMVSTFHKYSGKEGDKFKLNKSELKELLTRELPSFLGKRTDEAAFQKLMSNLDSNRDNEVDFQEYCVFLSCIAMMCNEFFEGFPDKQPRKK
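Material: human S100A4 monomer with TAMRA-labelled myosin IIA peptide; buffer or medium: HEPES pH 7.2 with CaCl2, KCl, NaCl, DTT, Triton; compound dosing: one concentration per compound; schedule: 5 min incubation before reading; benchmarks: neutral control DMSO, positive control TFP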
SIRT5 inh – sirtuin-5 (human) deacylase inhibition; Q9NXA8; Purified SirT5, succinyl-peptide AMC, trypsin-coupled fluorescence; inhibition, % at 15 µM; 330,000 compounds, 1.1% hits; AID 652115; in the data active means inhibition above about 15%; inconclusive means no clear call, values can overlap the other calls
Ecoli rRNA inh – inhibits bacterial ribosomal RNA function over humanized ribosomes; E. coli WT GFP vs humanized-ribosome RFP mutants, fluorescence, 24 h; stronger effect = lower value; DMSO median 0, no signal -100; GFP signal change (wild-type ribosome), % (test concentration not listed); 350,000 compounds, 1.6% hits; AID 720706;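 active means significant combined selectivity score with lowered wild-type GFP, culture density cut under 30%, mutant RFP and density less affected; inactive means any of these conditions unmet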
MLL AF4-AF9 inh – inhibitors of human MLL-AF4/AF9 interaction; 350,000 compounds, 0.47% hits; P42568; AlphaScreen, biotin-AF4 peptide binding to FLAG-AF9; inhibition, % at 10 µM;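 active means every replicate reaching a set inhibition limit, whatever the replicate mean, cut at about 25% in these data; inconclusive means mean inhibition reaches that limit but some replicates miss it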;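 further: 0% = plate neutral control median and 100% = total signal loss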
Target sequence (P42568 whole entry, looked up): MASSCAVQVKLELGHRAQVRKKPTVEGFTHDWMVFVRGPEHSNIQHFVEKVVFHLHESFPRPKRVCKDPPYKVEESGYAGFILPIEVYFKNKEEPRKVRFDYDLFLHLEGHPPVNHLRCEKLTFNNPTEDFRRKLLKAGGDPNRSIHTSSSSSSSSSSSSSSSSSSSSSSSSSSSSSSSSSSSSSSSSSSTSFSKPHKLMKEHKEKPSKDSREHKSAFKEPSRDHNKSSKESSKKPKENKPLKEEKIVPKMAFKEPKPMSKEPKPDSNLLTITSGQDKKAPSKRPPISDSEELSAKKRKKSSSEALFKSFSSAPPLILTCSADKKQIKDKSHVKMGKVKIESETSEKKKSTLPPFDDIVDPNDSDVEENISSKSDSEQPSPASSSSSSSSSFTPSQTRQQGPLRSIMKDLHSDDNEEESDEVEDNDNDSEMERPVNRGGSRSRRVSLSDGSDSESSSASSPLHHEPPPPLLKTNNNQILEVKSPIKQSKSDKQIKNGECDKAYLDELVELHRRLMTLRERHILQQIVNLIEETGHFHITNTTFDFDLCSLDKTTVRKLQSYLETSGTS
ERAP1 HTS inh – blocks human ERAP1 aminopeptidase activity. Q9NZ08. recombinant ERAP1, Leu-AMC fluorescence, 60 min. inhibition, % at 10.7 µM. 340,000 compounds, 0.15% hits. AID 652197;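 active means mean replicate inhibition of at least 30%, or all replicates individually reaching that 30% level; inactive means mean below 30% and not every replicate reaching it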;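 further: 0% = neutral control wells and 100% = L-leucinethiol positive control wells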
E-sel inducer – E-selectin induction on HUVECs. P16581. HUVEC E-selectin immunofluorescence imaging; normalized: neutral wells 0, TNF-alpha wells 100. activation, % at 7.58 µM. 260,000 compounds, 0.37% hits. AID 686992;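 active means mean E-selectin-positive cell signal at least 10% of the positive control, reached in at least 60% of replicates, without over 20% cell loss; inconclusive means no rule given, readout overlaps actives, possibly toxicity-flagged; inactive means the rest, including those meeting only one limit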
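Assay system: HUVEC primary endothelial cells. Input: 3,000 HUVEC seeded per well. Doses: one compound dose added by pin transfer. Read-out basis: % PE-positive cells. Benchmarks: TNF-alpha high, DMSO low. Detection: immunofluorescence imaging. Buffer or medium: EGM-2, gelatin.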
Numbers without * were called inactive; ? = inconclusive; . = no result given; ! = not confirmed by another sample. Only some compounds are listed: those with a hit (about 3.4% of all), similar ones and a draw of the others.

SMILES | S100A4 inh HTS | SIRT5 inh | Ecoli rRNA inh | MLL AF4-AF9 inh | ERAP1 HTS inh | E-sel inducer
COc1ccc(NC(=O)c2oc3ccccc3c2CSC)cn1 | 4 | 0 | 3 | -2 | -5 | 0
O=C(c1ccccn1)N1CC2(C1)[C@@H](c1ccccc1)[C@H](CO)N2Cc1ccc(Cl)cc1 | 5 | 2 | -8 | 3 | 0 | 0
CN(C)CCCNC(=O)/C(=C\c1ccc(-c2ccc(Br)cc2)o1)NC(=O)c1ccccc1 | 1 | -1 | -58 | 29* | 9 | 0
Cc1noc(C)c1S(=O)(=O)N(C)C[C@@H]1Oc2ccc(NC(=O)Nc3ccc(F)cc3)cc2CC(=O)N([C@H](C)CO)C[C@H]1C | 7 | 5 | -7 | -2 | 4 | 45*
CCS(=O)(=O)N1[C@@H](CO)[C@@H](c2ccccc2)C12CN(C(=O)C1CC1)C2 | -4 | -2 | 2 | -2 | -1 | 0
O=C(Nc1cccc(F)c1)N[C@H]1CC[C@@H](CCn2cc(Cc3ccccc3)nn2)O[C@@H]1CO | -5 | 3 | -4 | 0 | -2 | 0
Cc1nc2c(-c3ccccc3)c[nH]n2c(=O)c1Cc1ccccc1 | -9 | -10 | -20* | 2 | -1 | .
C[C@H](CO)N1C[C@H](C)[C@H](CN(C)Cc2cccc(C(F)(F)F)c2)Oc2ncc(-c3ccc(F)cc3)cc2C1=O | 5 | 18* | -9 | 9 | 1 | 1
CC1(C)CC(=O)C(C=NCC(N)=O)=C(O)C1 | -14 | -1 | -23* | -1 | -2 | .
CC/C(CC(=O)C(F)(F)F)=N\NC(=O)/C(C#N)=C/N(C)C | 1 | 18* | 12 | -1 | 0 | 0
CCOc1ccc(NC(=S)N=Nc2c(O)[nH]c3ccccc23)cc1 | 0 | -9 | -11 | 3 | 1 | .
CC(C)(C)c1ccc(C(=O)NCCC(=O)NC2=NCCS2)cc1 | 0 | 1 | -8 | 29* | 5 | .
NC(=NCc1ccccc1)NN=Cc1ccnc2ccccc12 | 1 | 1 | 3 | 27* | 9 | 0
Cc1ccc2oc(=O)n(CCOc3ccccc3C)c2c1 | -2 | -4 | 12 | 1 | -4 | 1
Cc1ccc(S(=O)(=O)/N=C2/NC(=O)/C(=C\c3ccccc3)S2)cc1 | 1 | -13 | -36 | 0 | 5 | .
COc1ccc(C(=O)N/C(=C\c2cn(S(=O)(=O)N(C)C)c3ccccc23)C(=O)NCCCn2ccnc2)cc1 | -5 | -1 | -5 | 17 | 2 | 0
CCS(=O)(=O)N1CC2(CN(Cc3ccccc3F)[C@H](CO)c3[nH]c4cc(OC)ccc4c32)C1 | -7 | 2 | -10 | -8 | -2 | 0
CC=Cc1ccc2n(c1=O)C[C@@H]1[C@@H](CO)[C@H](C(=O)Nc3ccccc3)[C@H]2N1C(=O)CC (mixture of isomers) | 9 | -14 | 1 | -2 | 0 | -1
Cc1cc([N+](=O)[O-])ccc1-c1ccc(/C=N/NC(=O)c2ccc(Br)o2)o1 | -7 | 0 | 8 | -10 | 4 | .
C[C@@H](c1ccccc1)N1C[C@H](COCc2ccccc2)Oc2cc(N3CC[C@H](N(C)C)C3)ccc2S1(=O)=O | -5 | -3 | -26 | 26* | 16 | 0
COC(=O)C(=Nc1ccccc1)/C(C(=O)C(=O)N(C)c1ccccc1)=C(\O)c1ccccc1 | 0 | 5 | -25* | 0 | 6 | 3
Cc1ccc(Cl)cc1NC(=O)C[n+]1ccc(Cc2ccc([N+](=O)[O-])cc2)cc1 | -3 | 0 | -51 | 16 | 6 | 9
O=C(CSc1nc(=O)n2ccccc2n1)N1CCCc2ccccc21 | -8 | -9 | 1 | -4 | 3 | 32*
CCOC(=O)CSC1=C(C#N)C(c2ccc(C)o2)CC(=O)N1 (centres undefined) | -3 | 0 | 4 | 30* | 0 | 0
COc1ccc(CNC(=O)CNC(c2ccccc2)c2ccccc2)cc1OC | 1 | -17 | -28* | 2 | -3 | .
SMILES | S100A4 inh HTS | SIRT5 inh | Ecoli rRNA inh | MLL AF4-AF9 inh | ERAP1 HTS inh | E-sel inducer
C[C@H](CO)N1C[C@H](C)[C@@H](CN(C)Cc2ccc(Cl)c(Cl)c2)Oc2c(NC(=O)c3ccc(-c4nccs4)cc3)cccc2C1=O | 10 | 19* | -4 | 3 | 0 | 0
CCOC(=O)C1=C(C)NC(C)=C(C(=O)OCC)C1/C=C/c1ccccc1 | 5 | 3 | -38 | -13 | 4 | .
CC(C)CC#Cc1cnc2c(c1)C(=O)N([C@@H](C)CO)C[C@@H](C)[C@@H](CN(C)Cc1ccccc1F)O2 | 5 | -1 | -4 | 0 | 2 | 0
CC(=O)c1ccc(NC(=S)NC(C)c2ccc(Cl)cc2Cl)cc1 (centres undefined) | -4 | -1 | -49* | -8 | 4 | .
C[C@H](NC(=O)C[C@H]1C=C[C@@H](NC(=O)CN2CCOCC2)[C@H](CO)O1)c1ccccc1 | 7 | 0 | 1 | -1 | 7 | 0
COc1cc(/C=N/NC(=S)Nc2cccc(C(=O)O)c2)cc(OC)c1OC | -5 | 23* | 6 | -5 | -4 | 0
O=C(C1CCC1)N1CC2(C1)[C@@H](c1ccccc1)[C@@H](CO)N2CC1CCCC1 | . | . | -38 | . | . | 0
CCn1c(=O)cc(OCC(=O)NCCc2ccc(OC)c(OC)c2)c2ccccc21 | -10 | 20* | -5 | 1 | 5 | .
Cc1ccc(C(=O)Nc2ccc(NC(=O)c3cccs3)cc2)cc1[N+](=O)[O-] | -13 | 1 | 12 | -3 | 0 | .

Source: PubChem BioAssay
